Assay outcomes (PubChem)
This is a sample that favours compounds with a hit; in the whole collection about 3.8% have one here.
Kir21 block: inhibitors of mouse Kir2.1 inward-rectifier potassium channel; HEK293-Kir2.1, FluxOR thallium flux fluorescence; active compounds read low; 0.85% of 310,000 active; B-score at 10 µM;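 active = fluorescence ratio B-score at or below minus 3 SD of library scores, with starting-brightness B-score within 2 SD, cut at about -4.2 in these data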;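 note: channel flux triggered by added potassium and thallium sulfate stimulus; B-score of peak minus minimum fluorescence over baseline after thallium stimulus; more negative B-score means stronger Kir2.1 block with less thallium influx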
KCNQ1 block: inhibitors of human KCNQ1 potassium channel | P51787 | CHO-K1 KCNQ1, FluxOR thallium flux fluorescence; active compounds read high | B-score at 10 µM | 1.3% of 310,000 active | AID 2642;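 active = compounds whose thallium flux B-score, printed positive for inhibition, exceeds three library SD while starting fluorescence stays within three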;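 note: channel opened by potassium depolarization with thallium stimulus after 20 min compound exposure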
KCNK9 block: inhibitors of human KCNK9 two-pore domain potassium channel | Q9NPC2 | HEK293 KCNK9, FluxOR thallium flux fluorescence; active compounds read low | B-score at 10 µM | 1.2% of 310,000 active | AID 488922;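 active = ratio B-score over 3 SD below the library mean, with starting fluorescence within 5 SD of its mean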;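 note: negative B-score means less thallium flux so channel inhibition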
KCNK3 block: human KCNK3 channel inhibition, primary screen; O14649; CHO-KCNK3 thallium flux, FluxOR fluorescence; active compounds read low; B-score at 10 µM; 0.84% of 340,000 active;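 active = B-score under library mean minus 4 SD, starting fluorescence ratio at most library mean plus 5 SD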;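 note: more negative B-score means stronger inhibition of thallium flux through KCNK3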
KCNQ1 act: human KCNQ1 channel potentiation or activation | AID 2648 | P51787 | CHO-K1 KCNQ1, thallium flux FluxOR fluorescence; active compounds read high | B-score at 10 µM | 0.35% of 310,000 active;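 active = fluorescence ratio B-score, a plate-corrected score, at least three library SD, with initial intensity B-score within 5 SD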
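Schedule – 37 °C overnight plating, 90-min dark dye load, 20-min compound pretreatment · System – stable KCNQ1 CHO-K1 line · Probe or stimulus – thallium- and potassium-containing depolarizing buffer · Measured by – kinetic FluxOR fluorescence, 10 s baseline plus 110 s post-stimulus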
hERG protect: hERG (human) protection from proarrhythmic block. CHO-hERG, FluxOR thallium flux, dofetilide IC70 present. activation (rescue from dofetilide block), less the hit threshold, % at 10 µM. Q12809. 0.51% of 310,000 active;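 active = activation above the mean of controls blocked by dofetilide plus 5 SD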;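 note: thallium influx through hERG after potassium depolarization seen as dye fluorescence rise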
KCNQ1 block val: reconfirmed blocker of the human KCNQ1 potassium channel. shares compounds with KCNQ1 block. KCNQ1 cell line, FluxOR thallium flux fluorescence. inhibition, % at 10 µM. 93% of 1,600 active;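 active = primary screen active, with duplicate mean exceeding buffer control mean plus 3 SD of buffer wells, cut at about 28% in these data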;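 note: 0% = buffer control ratio and 100% = XE991 inhibitor control ratio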
CHO KCNQ1 ctr: KCNQ1 inhibitor counter-screen hit in parental CHO cells. AID 588366. 21% of 1,600 active. shares compounds with KCNQ1 block. parental CHO-K1, FluxOR thallium flux fluorescence ratio; active compounds read low; zero means no signal rise above baseline. fluorescence ratio (Tl flux) at 10 µM;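 active = mean of duplicate thallium-flux fluorescence ratios in parental host cells more than 5 SD below the buffer control mean, cut at about 0.38 in these data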;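 note: ratio is peak minus minimum fluorescence divided by baseline fluorescence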
KCNQ1 APC inh: blocks human KCNQ1 current in automated patch clamp; shares compounds with KCNQ1 block; KCNQ1-CHO cells; calls only at 10 µM; 20% of 490 active;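 active = KCNQ1 current drop exceeding 3 SD of negative control wells, seen in both duplicate runs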;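 note: steady state current during a 2 s step from -80 to +40 mV; negative values mean current inhibition and positive values mean potentiation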
KCNQ2 spec: rat KCNQ2 inhibition in KCNQ1 inhibitor specificity screen | shares compounds with KCNQ1 block | KCNQ2 cells, FluxOR thallium flux fluorescence | inhibition, % at 10 µM | 71% of 1,600 active | AID 651746;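 active = mean percent inhibition of the KCNQ2 thallium signal more than 5 SD above the buffer-only control wells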;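 note: KCNQ2 expressed in CHO cells; 0% = buffer control wells and 100% = XE-991 inhibitor control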
Target sequence (O88943 whole entry, looked up): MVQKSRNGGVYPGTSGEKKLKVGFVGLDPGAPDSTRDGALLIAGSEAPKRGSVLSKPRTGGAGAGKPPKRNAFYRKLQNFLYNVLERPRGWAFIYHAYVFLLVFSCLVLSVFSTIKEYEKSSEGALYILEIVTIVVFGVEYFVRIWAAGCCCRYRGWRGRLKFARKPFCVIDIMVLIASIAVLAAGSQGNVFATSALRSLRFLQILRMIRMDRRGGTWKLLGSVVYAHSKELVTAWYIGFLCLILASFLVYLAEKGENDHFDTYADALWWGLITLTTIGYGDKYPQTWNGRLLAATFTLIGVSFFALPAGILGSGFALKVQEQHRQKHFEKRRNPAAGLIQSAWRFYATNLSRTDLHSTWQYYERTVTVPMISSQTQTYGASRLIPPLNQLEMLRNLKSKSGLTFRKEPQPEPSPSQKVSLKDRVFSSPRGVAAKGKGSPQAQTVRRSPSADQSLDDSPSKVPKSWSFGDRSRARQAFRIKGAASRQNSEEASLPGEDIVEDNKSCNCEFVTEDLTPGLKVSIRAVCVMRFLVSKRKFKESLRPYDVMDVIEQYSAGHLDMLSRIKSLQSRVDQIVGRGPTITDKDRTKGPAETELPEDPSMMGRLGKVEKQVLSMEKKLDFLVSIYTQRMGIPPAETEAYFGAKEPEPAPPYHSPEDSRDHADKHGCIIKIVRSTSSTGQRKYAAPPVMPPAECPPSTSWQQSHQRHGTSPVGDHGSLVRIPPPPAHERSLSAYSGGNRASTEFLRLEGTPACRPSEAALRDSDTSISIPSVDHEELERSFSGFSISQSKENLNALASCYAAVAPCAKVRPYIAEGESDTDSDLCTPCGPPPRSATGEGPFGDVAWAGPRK
KCNQ1-KCNE1 inh: human KCNQ1/KCNE1 inhibition in KCNQ1 specificity screen | shares compounds with KCNQ1 block | KCNQ1/KCNE1 cells, FluxOR thallium flux fluorescence | inhibition, % at 10 µM | 77% of 1,600 active | AID 652147;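 active = mean percent inhibition of duplicate wells above the buffer-only control mean plus 3 SD of those controls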;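 note: 0% = buffer only wells and 100% = XE-991 inhibitor control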
KCNK9 inh conf: confirmation of human KCNK9 potassium channel inhibitors. shares compounds with KCNK9 block. HEK293 KCNK9 cells, FluxOR thallium flux fluorescence. inhibition, % at 10 µM. 43% of 4,900 active. AID 492992;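 active = thallium signal inhibited by more than 5 SD of the compound-free buffer control wells, on both duplicate plates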;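 note: 0% = assay buffer control wells without compound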
Kir2-1 spec: selectivity of KCNK9 modulators against mouse Kir2.1; shares compounds with KCNK9 block; Kir2.1 cells, FluxOR thallium flux fluorescence; inhibition, % at 10 µM; 4% of 4,900 active;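 active = thallium signal drop more than 5 SD beyond the mean of the no-compound control wells, seen in both duplicate plates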;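 note: signal is fluorescence rise after thallium addition divided by baseline fluorescence; plate controls were assay buffer only for no effect and full block by chlorpromazine control for full effect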
KCNK9 uninduced: non-induced cell nonspecific activity of KCNK9 modulators. shares compounds with KCNK9 block. non-induced KCNK9-HEK293, FluxOR thallium flux. inhibition, % at 10 µM. 40% of 4,900 active. AID 492997;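 active = thallium signal drop beyond 5 SD of the untreated control mean, on both duplicate plates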;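 note: plate controls were buffer only IC0 wells for no effect and SID17386958 at its maximal inhibitory level for full effect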
KCNK3 confirm: human KCNK3 channel inhibition, confirmation assay; shares compounds with KCNK3 block; CHO-KCNK3 thallium flux, FluxOR fluorescence; 0% buffer, 100% carvedilol maximal block; ratio percent of control, % at 10 µM; 99% of 2,400 active; AID 651638;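 active = ratio percent of control, averaged over triplicates, above buffer control mean plus 5 SD, cut at about 64% in these data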;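 note: ratio is the fluorescence rise from min to max over baseline after thallium stimulus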
KCNK3 uninduced: counter-screen for KCNK3 inhibitors: effect in non-induced cells; thallium flux ratio (lower = more inhibition) at 10 µM; shares compounds with KCNK3 block; non-induced KCNK3 parental cells, FluxOR thallium flux; active compounds read low; 40% of 2,400 active;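 active = thallium flux ratio, averaged over three wells, more than 5 SD below the buffer control mean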;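 note: host cells are CHO cells without KCNK3 induction; ratio is peak minus trough fluorescence over baseline then normalized to buffer controls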
Numbers without * were called inactive; i = inactive; x = no result given; + = active, no number.

SMILES | Kir21 block | KCNQ1 block | KCNK9 block | KCNK3 block | KCNQ1 act | hERG protect | KCNQ1 block val | CHO KCNQ1 ctr | KCNQ2 spec | KCNQ1-KCNE1 inh | KCNK9 inh conf | Kir2-1 spec | KCNK9 uninduced | KCNK3 confirm | KCNK3 uninduced | others
c1ccc(N2CCN(c3nc(NCc4ccco4)c4ccccc4n3)CC2)cc1 | 1.4 | 12* | i | -12* | i | -26 | 144* | 0.35* | 114%* | 192%* | x | x | x | 140* | 0.11*
CCC(C)(C)c1ccc(OCCCC[n+]2ccccc2)c(C(C)(C)CC)c1 | -3.6 | i | i | i | i | -23 | x | x | x | x | x | x | x | x | x
Cc1[nH]c2ccccc2c1CCNC(=O)c1ccc2nccnc2c1 | -0.08 | i | i | i | i | -7 | x | x | x | x | x | x | x | x | x
Cc1cc(OCC(=O)Nc2ccncc2)c(C)cc1Br | -0.47 | 8* | i | -9.2* | i | -16 | 132* | 0.49 | 108%* | 44%* | x | x | x | 122* | i | KCNQ1 APC inh=i
O=C(NCC1CCCO1)c1ccccc1NS(=O)(=O)c1cc([N+](=O)[O-])ccc1Cl (stereo not drawn) | x | x | x | i | x | x | x | x | x | x | x | x | x | x | x
COc1ccc(CCC(=O)N2CCCC(Nc3ccc(OC)cc3)C2)cc1 (stereo not drawn) | -3.1 | i | i | i | i | -4 | x | x | x | x | i | i | i | x | x
CC1Oc2ccccc2C=C1/C=N/Nc1ccc(C(=O)O)cc1 (stereo not drawn) | 3.5 | i | i | i | i | -13 | x | x | x | x | x | x | x | x | x
Cc1nc2ccccc2c2c1CC(C(C)(Cl)Br)O2 (stereo not drawn) | -0.94 | 6* | i | -9.6* | i | -26 | 106* | 0.48 | 80%* | i | x | x | x | 127* | i | KCNQ1 APC inh=+
O=C(CSc1nc2[nH]ncc2c(=O)n1-c1ccccc1)NCCc1ccccc1 | 1.2 | i | i | i | i | -14 | x | x | x | x | x | x | x | x | x
Cc1cccc(N(CC(=O)NC2CC3CCC2C3)S(=O)(=O)c2ccccc2)c1 (stereo not drawn) | -0.33 | 6* | i | i | i | -7 | 50* | 0.43 | 79%* | 61%* | i | i | i | x | x
COc1ccc(-n2cc(CNCCc3nc(C)cc(C)n3)c(-c3ccccc3Cl)n2)cc1 | -1.3 | i | i | i | i | -13 | x | x | x | x | x | x | x | x | x
CC1CC(NC(=O)c2cc3c(=O)n4ccccc4nc3n2C)CC(C)(C)C1 (stereo not drawn) | -0.87 | 6* | i | -9.2* | i | -7 | 38* | 0.42 | 101%* | i | x | x | x | 96* | i
COc1ccc([C@H]2CC(=O)C=C(c3cc(OC)ccc3OC)C2)cc1 | x | x | x | i | x | x | x | x | x | x | x | x | x | x | x
O=S(=O)(c1ccc(Cl)s1)N1CCC(Cc2ccccc2)CC1 | 0.31 | 6* | i | i | i | -13 | 72* | 0.43 | 114%* | 56%* | i | i | i | x | x
O=C(Nc1cccc(C(=O)Nc2cccc(Br)c2)c1)c1ccccc1 | -1.4 | 13* | i | -12* | i | -6 | 116* | 0.5 | 111%* | 151%* | x | x | x | 118* | i | KCNQ1 APC inh=i
O=C(CSc1nncc2ccccc12)N1CCOCC1 | 0.05 | i | i | i | i | -12 | x | x | x | x | x | x | x | x | x
CN(CC(=O)Nc1ccc(F)c(F)c1F)C(=O)c1nn(Cc2ccccc2)c(=O)c2ccccc12 | x | x | x | i | x | x | x | x | x | x | x | x | x | x | x
CCN(CC)S(=O)(=O)c1cccc(C(=O)NC2CCCCC2)c1 | 0.1 | i | i | i | i | -12 | x | x | x | x | x | x | x | x | x
CSc1cccc(NC(=O)N2CCc3ccc(NC(=O)c4ccccn4)cc3C2)c1 | 0.09 | 6* | i | -11* | i | -12 | 112* | 0.48 | 104%* | 178%* | x | x | x | 112* | 0.16* | KCNQ1 APC inh=i
CC(C)(C)c1cc(C(=O)NCc2cc(F)cc3c2OCOC3)n(Cc2ccccc2)n1 | -0.15 | 9* | -7.9* | -12* | i | -11 | 134* | 0.37* | 101%* | 198%* | x | x | x | 135* | 0.13*
COc1ccc2c(c1)CCc1cn3nc(C)cc3nc1-2 | 1.5 | i | i | i | i | -15 | x | x | x | x | i | i | i | x | x
COc1ccc2[nH]c3c(N4CCc5ccccc5C4)ncnc3c2c1 | -0.89 | 11* | i | -8.7* | i | -22 | 143* | 0.25* | 115%* | + | x | x | x | 130* | 0.12*
COCC(C)N1C(=O)Cc2c1nc(N)c1c(N)nc(N3CCN(c4ccccc4F)CC3)c(C#N)c21 (stereo not drawn) | 0.67 | 6* | -11* | i | i | -22 | 152* | 0.49 | i | + | 62%* | i | i | 115* | 0.15* | KCNQ1 APC inh=i
O=C(N/N=C/C(Br)=C/c1ccccc1)c1ccccc1F | 1.8 | i | -9.2* | -9.4* | i | 3 | x | x | x | x | 28%* | i | i | 98* | i
